Results: ChEMBL document CHEMBL6127097, “Structure-Guided Discovery of cis-Hexahydro-pyrido-oxazinones as Reversible, Drug-like Monoacylglycerol Lipase Inhibitors” (J Med Chem, 2024)
Active and inactive are the calls of the source.

Key:
[1] = molecular target: T1, Monoglyceride lipase (Homo sapiens) (UniProt Q99685); test: Binding affinity to human MAGL assessed as association rate constant by SPR analysis
T1 sequence (whole entry): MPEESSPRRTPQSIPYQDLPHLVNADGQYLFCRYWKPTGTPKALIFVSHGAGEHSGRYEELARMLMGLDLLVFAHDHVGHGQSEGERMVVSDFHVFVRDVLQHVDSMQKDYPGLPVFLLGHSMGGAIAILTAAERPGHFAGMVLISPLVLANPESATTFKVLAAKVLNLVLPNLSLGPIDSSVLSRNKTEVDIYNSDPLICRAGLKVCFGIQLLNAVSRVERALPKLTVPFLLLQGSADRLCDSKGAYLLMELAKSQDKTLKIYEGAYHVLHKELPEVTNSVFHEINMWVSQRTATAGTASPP
How it was run: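 Human or rat MAGL was immobilized by amine coupling without ethanolamine quenching. Runs were done at 18 °C in 10 mM HEPES, 150 mM NaCl, 0.05% P20, 50 µM EDTA, pH 7.4, with 1% DMSO. Single-cycle kinetics used five concentrations, top 1 µM in 2-fold steps, at 30 µL/min, giving kon, koff and Kd.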

Mus musculus [2] = test: Antiinflammatory activity in LPS-induced CD-1 mouse neuroinflammation model assessed as decrease in peripheral tissue LCN2 mRNA expression at 30 mg/kg, ip measured after 6 hrs by qRT-PCR analysis; assay type: functional, organism-based
How it was run: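 CD-1 mice were dosed with NaCl + vehicle, LPS (5 mg/kg) + vehicle, or LPS + inhibitor at 30 mg/kg i.p. (vehicle NaCl/DMSO/Tween 80, 80/10/10). They were sacrificed 6 h post-compound. LCN2 and IL1b mRNA in peripheral tissue were measured by droplet digital qRT-PCR.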

Mus musculus [3] = test: Downregulation of brain AA level in ip dosed mouse measured after 4 hrs; assay type: functional, organism-based; conditions: dose 3-30 mg/kg
How it was run: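 Mice received 3, 10 or 30 mg/kg i.p. in NaCl/DMSO/Tween 80 (80/10/10) and were sacrificed after 4 h. Arachidonic acid in brain extracts was measured by LC/MS.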

Mus musculus [4] = test: Upregulation of brain 2-AG level in mouse at 30 mg/kg, ip measured after 8 to 24 hrs; assay type: functional, organism-based; conditions: time 8-24 hrs
How it was run: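 Male-unspecified mice received a single i.p. dose of 30 mg/kg. The vehicle was NaCl/DMSO/TW80 (80/10/10): the drug was dissolved in equal parts DMSO and TW80, then diluted with 8 parts normal saline. Brain 2-AG levels were followed over 24 h after dosing and measured by LC/MS in brain extracts.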

[5] = molecular target: T2, Monoglyceride lipase (Mus musculus) (UniProt O35678); test: In vivo receptor occupancy at MAGL receptor in mouse at 30 mg/kg, ip measured after 2 hrs; assay type: functional, organism-based
T2 sequence (whole entry): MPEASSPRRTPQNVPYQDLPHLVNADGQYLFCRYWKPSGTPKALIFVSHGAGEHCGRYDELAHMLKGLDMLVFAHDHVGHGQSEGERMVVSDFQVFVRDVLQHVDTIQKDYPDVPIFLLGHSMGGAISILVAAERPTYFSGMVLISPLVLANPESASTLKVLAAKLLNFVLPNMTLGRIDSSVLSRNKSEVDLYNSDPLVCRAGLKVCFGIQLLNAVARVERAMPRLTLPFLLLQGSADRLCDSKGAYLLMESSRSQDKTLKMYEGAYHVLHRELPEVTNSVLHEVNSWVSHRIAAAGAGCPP
How it was run: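 Mice dosed 30 mg/kg i.p. in NaCl/DMSO/TW80 (80/10/10). Brain proteome was prepared at set time points over 24 h and MAGL occupancy read by activity-based protein profiling.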

[6] = Drug concentration in mouse CSF at 10 mg/kg, ip measured after 4 hrs; assay type: ADME, organism-based, Cerebrospinal fluid; conditions: read-out: Ct
[7] = Cmax in Wistar rat at 5 mg/kg, po measured upto 24 hrs by LC-MS/MS analysis; assay type: ADME, organism-based; conditions: in vivo
How it was run: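 Male Wistar rats (N = 3 per group) received a single dose. The i.v. dose was 1 mg/kg in NMP/0.9% NaCl 30:70. The p.o. dose was 5 mg/kg in NMP/HPMC/diisooctyl sulfosuccinate 10:90. Blood was taken into K2EDTA from 0.083 (i.v.) or 0.25 h to 24 h. Plasma was assayed by LC-MS/MS and analysed non-compartmentally.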

[8] = Average drug concentration in mouse plasma at 30 mg/kg, ip measured after 8 hrs; assay type: ADME, organism-based; conditions: in vivo
How it was run: (§1)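 In a time course, mice were injected i.p. with 30 mg/kg in NaCl/DMSO/Tween 80 (80/10/10). Average plasma levels were determined at the stated time points over 24 h.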

[9] = Average drug concentration in mouse plasma at 30 mg/kg, ip measured after 24 hrs; assay type: ADME, organism-based; conditions: in vivo; how it was run: as §1
[10] = Unbound brain to plasma partition coefficient of compound in Wistar rat at 10 mg/kg, ip measured upto 7 hrs by LC-MS/MS analysis; assay type: ADME, organism-based; conditions: read-out: K(p,uu,brain)
How it was run: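 Male Wistar rats, single dose. i.v. in NMP/0.9% NaCl 30:70; p.o. and i.p. in NMP/HPMC/diisooctyl sulfosuccinate 10:90; 3 per i.v./p.o. group, 6 i.p. K2EDTA plasma sampled 0.083–7 h, plus 24 h for i.v./p.o.; brain and CSF at 1, 2, 7 h (i.p. only). LC-MS/MS, noncompartmental analysis.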

[11] = Octanol-water partition coefficient, logD of the compound at pH 7.4 incubated for 1.5 hrs by shake flask based LC-UV/MS analysis; assay type: physicochemical; conditions: pH 7.4, 1.5 h, 1.5 h
How it was run: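 CAMDIS shake-flask variant. 10 mM DMSO stock is diluted into 25 mM phosphate pH 7.4 over a 1-octanol-impregnated PVDF membrane and shaken 1.5 h at 21 °C, at two octanol/buffer ratios, in triplicate. Remaining aqueous concentration is read by LC/MS; logD comes from the difference with and without octanol.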

[12] = Cmax in Wistar rat at 10 mg/kg, ip measured upto 24 hrs by LC-MS/MS analysis; assay type: ADME, organism-based; conditions: in vivo
[13] = Plasma protein binding in human assessed as fraction unbound by equilibrium dialysis based LC-MS/MS method; assay type: ADME, cell-free
How it was run: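 Equilibrium dialysis across a 12–14 kDa cutoff membrane in a Teflon 96-well device. Pooled frozen plasma is adjusted to pH 7.4 and spiked at 1000 nM initial total, against Soerensen buffer pH 7.4. Incubation is 5 h at 37 °C, 5% CO2, with diazepam control in each well. %fu = 100 × buffer/matrix concentration after dialysis; recovery accepted at 80–120%.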

[14] = Average drug concentration in mouse plasma at 30 mg/kg, ip measured after 2 hrs; assay type: ADME, organism-based; conditions: read-out: Cave; how it was run: as §1

K [1] | Activity [5] [%] | concentration at 4 h [6] [µM] | Cmax [7] [µg/mL] | Cave [8] [µM] | Cave [9] [µM] | Kp uu at 7 h [10] | logD [11] | Cmax [12] [µg/mL] | fraction unbound [13] | concentration at 2 h [14] [µM] | SMILES | Activity (Mus musculus [2]) | Activity (Mus musculus [3]) | Activity (Mus musculus [4])
2.5 10^5/M/s | 96 |  |  |  |  |  |  |  |  |  | O=C1CO[C@H]2CCN(C(=O)N3CCC(Cc4ccc(C(F)(F)F)cc4)CC3)C[C@H]2N1 [listing 1 of 2 here] | inactive | Dose-Dependent Effect | inactive
 |  | 0.123 | 1.29 | 21.089 | 0.1 | 0.53 | 3.3 | 12.2 | 0.043 | 42 | O=C1CO[C@H]2CCN(C(=O)N3CCC(Cc4ccc(C(F)(F)F)cc4)CC3)C[C@H]2N1 [listing 2 of 2 here] |  |  | 
